PglD DTNB – blocks C. jejuni PglD acetyltransferase activity; purified PglD enzyme, DTNB colorimetric CoA detection; actives 0.098% (n = 360,000); AID 602405; inhibition, % at 12.5 µM; in the data active = inhibition above about 16%, passing the limit was not always enough; inconclusive = no clear call, values can overlap the other calls
DENV2 CPE – inhibitors of DENV2 cytopathic effect. actives 1.7% (n = 350,000). CPE inhibition, % at 9.99 µM. DENV2-infected cells, cytopathic effect rescue, plate reader; in the data active = CPE inhibition above about 20%, passing the limit was not always enough; inconclusive = no clear call, values can overlap the other calls; tested in BHK-21 cells;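 note: 0% = median of neutral control wells and 100% = median of positive control wells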
ERAP1 inh – blocks human ERAP1 aminopeptidase activity. recombinant ERAP1, Leu-AMC fluorescence, 60 min. inhibition, % at 10.7 µM. actives 0.15% (n = 340,000). AID 652197;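 active = mean replicate inhibition of at least 30%, or all replicates individually reaching that 30% level; inactive = mean below 30% and not every replicate reaching it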;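 note: 0% = neutral control wells and 100% = L-leucinethiol positive control wells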
E-selectin induc – E-selectin induction on HUVECs; P16581; HUVEC E-selectin immunofluorescence imaging; normalized: neutral wells 0, TNF-alpha wells 100; activation, % at 7.58 µM; actives 0.37% (n = 260,000);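 active = mean E-selectin-positive cell signal at least 10% of the positive control, reached in at least 60% of replicates, without over 20% cell loss; inconclusive = no rule given, readout overlaps actives, possibly toxicity-flagged; inactive = the rest, including those meeting only one limit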
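Test system: HUVEC | Signal: Immunofluorescence imaging | Read-out: Percent E-selectin-positive cells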
SIRT5 inh – blocks human SIRT5 desuccinylation of peptide | actives 1.1% (n = 330,000) | Q9NXA8 | inhibition, % at 15 µM | Purified SirT5, succinyl-peptide AMC, trypsin-coupled fluorescence; in the data active = inhibition above about 15%; inconclusive = no clear call, values can overlap the other calls
Target sequence (Q9NXA8 whole entry, looked up): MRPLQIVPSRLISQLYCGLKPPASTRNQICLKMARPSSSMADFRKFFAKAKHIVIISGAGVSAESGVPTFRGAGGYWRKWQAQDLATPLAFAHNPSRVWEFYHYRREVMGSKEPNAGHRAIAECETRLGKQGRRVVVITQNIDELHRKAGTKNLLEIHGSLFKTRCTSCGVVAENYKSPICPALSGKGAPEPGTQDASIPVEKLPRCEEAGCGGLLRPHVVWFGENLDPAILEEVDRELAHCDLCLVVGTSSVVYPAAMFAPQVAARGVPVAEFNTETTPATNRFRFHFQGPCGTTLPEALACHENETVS
An asterisk follows results filed as active; ? = inconclusive; / = no result given; ! = not confirmed by another sample. Shown are actives, neighbours in structure and some others; about 2.5% of the full set was active somewhere.

SMILES | PglD DTNB | DENV2 CPE | ERAP1 inh | E-selectin induc | SIRT5 inh
COC(=O)c1ccc(-c2ccc(C(c3c(C)[nH][nH]c3=O)c3c(C)[nH][nH]c3=O)o2)cc1 | / | 8.4 | 0.8 | -1.9 | 4.9
COc1ccc(C(NC(=O)C2CCN(CCc3ccccc3)CC2)c2ccccn2)cc1 (stereo not drawn) | -2.0 | 2.0 | -1.7 | 0.1 | 15.2*
Cn1c(SCc2cccc(Br)c2)nc2ccccc2c1=O | 1.0 | -15.6 | -2.3 | / | -0.2
Oc1[nH]c2ccccc2c1N=Nc1nc(Nc2ccccc2)nc(N2CCOCC2)n1 | -2.9 | -6.6 | 70.2* | / | -1.2
O=C(C1COc2ccccc2O1)N1CCN(c2ccc([N+](=O)[O-])cc2)CC1 (stereo not drawn) | -8.2 | 11.3 | 1.2 | / | -1.3
COC(=O)C1=C(C)NC(=O)/C1=C\N(C)C | / | -2.4 | 3.6 | 38.7* | 0.1
CCCn1c(NCc2ccc(N(C)C)cc2)nc2ccccc21 | 1.9 | 23.9* | -0.3 | 3.4 | -0.7
CCC(=O)N1Cc2cc(C(=O)N(C)C)nc(-c3cccc(-c4cncnc4)c3)c2[C@H]1CCO | 4.9 | -3.9 | 2.9 | 0.2 | 4.0
OC(CN1CCN(c2cccc(Cl)c2)CC1)c1ccc(F)cc1 (stereo not drawn) | 0.4 | 48.9* | 0.7 | 0.1 | 1.2
COc1ccc(C(CCN2CCOCC2)c2c(OC)cc(OC)c3c(C)cc(=O)oc23)cc1 (stereo not drawn) | 2.3 | 55.8* | -3.2 | -0.1 | 0.8
Cc1cccc(Nc2nc(N)c([N+](=O)[O-])c(N3CC(C)CC(C)C3)n2)c1 (stereo not drawn) | / | -4.1 | 6.7 | / | 3.0
CNC[C@@H]1OCCCC[C@H](C)Oc2ccc(NS(=O)(=O)c3c(C)noc3C)cc2C(=O)N([C@@H](C)CO)C[C@H]1C | -2.5 | 122.5* | / | -0.1 | /
Cc1cc(C)c2nc(N3C(=O)C(O)=C(C(=O)c4ccco4)C3c3cccc(O)c3)sc2c1 (stereo not drawn) | 4.0 | 2.0 | -0.4 | / | 16.6*
C=CCS(=O)(=O)N1CCCC(N(C)CCc2ccc(OC)c(OC)c2)C1 (stereo not drawn) | 2.3 | 0.6 | -0.7 | -0.2 | -0.4
Cc1cc(Br)ccc1OCCOCCN1CCCC1 | 0.3 | 2.7 | -1.4 | / | -2.8
Oc1ccc(Cl)cc1CNCc1ccc(Cl)cc1 | -1.3 | -1.0 | -6.3 | 0.0 | -2.3
CCCCCC(=O)N1C[C@H](O)[C@@H](n2cc(C3CC3)nn2)C[C@@H]1c1ccc(Cl)cc1 | 4.4 | -10.5 | -3.2 | 0.8 | -1.8
COc1ccccc1Cc1c(-c2ccc(Cl)cc2)nc2c(C)cc(Br)cn12 | -3.6 | -6.4 | 1.4 | / | 0.2
COCC(=O)Nc1ccc2c(c1)C(=O)N(C)C[C@H](OC)[C@@H](C)CN(Cc1ccccc1)[C@@H](C)CO2 | -1.9 | 26.2* | 1.9 | -0.2 | 5.0
C[C@@H]1CN([C@H](C)CO)C(=O)CCCn2nncc2CO[C@@H]1CN(C)C(=O)Cc1ccccc1 | -4.3 | 32.8*! | -3.3 | -1.7 | -6.4
CNC(=S)N1CCn2cccc2C1c1ccc(F)cc1 (stereo not drawn) | 2.2 | -3.3 | -1.4 | 2.5 | -0.7
Cc1ccc(-n2ncc3c2CCCC3NC(=O)CCc2c(C)noc2C)cc1C (stereo not drawn) | 1.3 | 63.8* | 3.6 | / | 0.1
COc1ccccc1NC(=O)N1C[C@@H](O)COC[C@H]2O[C@@H](CC(=O)NCCc3ccncc3)CC[C@@H]21 | -1.4 | -4.3 | -1.0 | 0.0 | -0.3
C[C@H]1CN([C@@H](C)CO)C(=O)c2cccc(NS(C)(=O)=O)c2O[C@@H]1CN(C)Cc1ccncc1 | -1.7 | 4.3 | -2.5 | 204.1* | 0.1
Cc1c(C(=O)c2ccc(F)cc2F)c2ccccn2c1CCC#N | 5.4 | -5.6 | -0.7 | / | 2.3
C[C@H](CO)N1C[C@H](C)[C@H](CN(C)S(=O)(=O)c2cccc(F)c2)Oc2ncc(-c3cc4ccccc4o3)cc2C1=O | 5.1 | / | -0.1 | 0.3 | 15.0*
Cc1cn(C2CC(O)C(O)C(CO)O2)c(=O)[nH]c1=O (stereo not drawn) | / | -1.7 | -1.9 | -0.2 | /

High-throughput results: PubChem, Broad Institute
